Compound activity (PubChem)
Beta2AR agonist = activates human beta-2 adrenergic receptor causing internalization. P07550. AID 504454. Am2.2-beta2AR cells, FAP receptor internalization, flow cytometry. response, % (no concentration beside the values). actives 0.43% (n = 340,000);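 active = response above a set limit, near 3 SD of response in nonfluorescent compounds, cut at about 42% in these data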
Target sequence (P07550 whole entry, looked up): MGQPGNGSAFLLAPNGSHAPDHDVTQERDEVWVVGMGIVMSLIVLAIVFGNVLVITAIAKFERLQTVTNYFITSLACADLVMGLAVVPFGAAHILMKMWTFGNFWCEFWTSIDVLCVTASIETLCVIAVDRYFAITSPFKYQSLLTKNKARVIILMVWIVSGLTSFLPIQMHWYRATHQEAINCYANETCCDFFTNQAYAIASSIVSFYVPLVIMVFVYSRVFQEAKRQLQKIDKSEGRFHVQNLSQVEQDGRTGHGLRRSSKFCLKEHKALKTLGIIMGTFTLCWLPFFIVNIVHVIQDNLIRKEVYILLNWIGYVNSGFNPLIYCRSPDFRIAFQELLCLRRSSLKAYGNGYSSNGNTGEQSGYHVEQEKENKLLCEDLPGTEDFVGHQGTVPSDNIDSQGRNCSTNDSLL
UPR CHOP act = apoptotic UPR (CHOP) activation | AID 449763 | activation, % at 10 µM | CHO-CHOP luciferase reporter, luminescence; percent of tunicamycin response over DMSO baseline | actives 0.34% (n = 330,000);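 active = at 10 µM dose, activation of 40% or more, normalized to positive control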;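 also: 100% = tunicamycin at 10 µg/mL and 0% = DMSO alone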
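assay system = CHO CHOP reporter cells | amount = 500 CHO-CHOP cells per well | buffer or medium = F12 with 10% FBS | incubation = 16-18 h cell attachment, then 6 h compound exposure, 37 °C | detection = luminescence read with Steady-Glo | read-out = percent activation relative to tunicamycin control | controls = tunicamycin high control, DMSO low control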
UPR XBP1 act = activators of adaptive arm of unfolded protein response (XBP1); AID 463104; CHO-XBP1 luciferase reporter, IRE1-XBP1 UPR activation, luminescence; percent of tunicamycin response, DMSO as zero; actives 0.33% (n = 330,000); activation, % at 20 µM;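 active = versus positive control, 20 µM dose yields 30% or more activation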;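 also: 100% = tunicamycin at 10 µg/mL and 0% = DMSO only wells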
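incubation = overnight seeding at 37 °C, 6 h compound treatment at 37 °C | assay system = CHO-XBP1 cells stably carrying IRE1-XBP1-driven luciferase reporter | input = 1000 cells per well | detection = luciferase luminescence | dosing = single point, 20 µM final compound, 1% DMSO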
T cell HTS = T cell immune modulation candidate. 2C CD8+ T cell-vesicle binding, flow cytometry; active compounds read low. response (vesicle binding), % at 7 µM. actives 0.068% (n = 330,000);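 active = response, share of CD8 T cells binding vesicles, and their 90th percentile fluorescence all below set limits, cut at about 80% in these data, passing the limit was not always enough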;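 also: values below 100% mean blocked vesicle binding to the CD8+ T cells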
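Material: murine 2C transgenic CD8+ T lymphocytes / Also added: QL9-peptide-loaded Drosophila micro-vesicles bearing Ld, ICAM-1 and B7-1 / Schedule: binding step 1.5 h, 37 °C, antibody labelling 20 min, ice / Signal: flow cytometry, PE anti-B7-1 (FL2) versus Alexa647 anti-CD8 (FL8), PFA-fixed / Evaluation: percent CD8+ FL2 mean versus row control / Benchmarks: naked versus QL9-loaded vesicles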
UPR XBP1 confirm = confirmation of adaptive unfolded protein response (XBP1) activators; shares compounds with UPR XBP1 act; CHO-XBP1 IRE1-XBP1 luciferase reporter, luminescence; activation, % at 20 µM; actives 63% (n = 1,000);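 active = reporter signal at least 30% of the positive control's activation in two or more of four replicate wells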;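 also: plate controls were DMSO negative control for no effect and tunicamycin 10 µg/mL positive control for full effect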
* = called active by the depositor; i = inactive; . = no result shown. Only some compounds are listed: those with a hit (about 1% of all), similar ones and a draw of the others.

SMILES	Beta2AR agonist	UPR CHOP act	UPR XBP1 act	T cell HTS	UPR XBP1 confirm
c1ccc(N2CCN(Cc3nc4ccccc4[nH]3)CC2)nc1	2	4	-3	293	.
c1ccc(Oc2c3ccccc3nc3ccccc23)cc1	.	6	63*	246	67*
O=C(c1c[nH]c(C(=O)C(Cl)(Cl)Cl)c1)c1ccccc1F	11	-2	-6	418	.
NC(N)=NS(=O)(=O)c1ccc(NC(=S)NC(=O)c2ccccc2)cc1	-5	0	-2	164	.
CCOC(=O)c1c(-c2ccc(C)o2)csc1NC(=O)COC(=O)c1ccc(NC(N)=O)cc1	15	9	33*	295	55*
CC1CCCCN1C(=O)COc1ccc(NC(=O)c2ccco2)cc1 (stereo unspecified)	-7	0	-1	291	.
CCn1c(=N)n(CC(=O)c2ccc(Br)s2)c2ccccc21	-4	1	3	256	.
COc1ccc(/C=N/Nc2nc(-c3cccnc3)nc3ccccc23)c(OC)c1	1	7	37*	512	15
N#C/C(=C/c1ccc(N2CCCC2)c([N+](=O)[O-])c1)c1nc2ccccc2[nH]1	82*	12	131*	489	87*
C=CCN1C(=O)/C(=C2/Sc3ccc(OC)cc3N2C)SC1=Nc1cccc(O)c1	4	17	48*	174	81*
Cc1nn(Cc2ccc(Cl)cc2)c(C)c1NC(=O)c1cc(-c2ccco2)on1	-1	2	2	139	.
CCCCC1=CC2=C(c3ccco3)C(=O)C(C)(OC(=O)c3ccc(OC)cc3)C(=O)C2=CN1CC(C)C (stereo unspecified)	35	19	33*	528	-2
Cn1c(/C=C/c2ccccc2)nc2ccccc2c1=O	8	2	3	405	.
CC(=O)Nc1ccc(NC(=O)c2cccc(S(=O)(=O)N3CCCCCC3)c2)cc1	0	0	-2	107	.
O=[N+]([O-])c1cc(Cl)ccc1N1CCCC1	0	2	2	224	.
NC(=O)c1nsc(C(=O)N(Cc2cccnc2)C(C(=O)NCc2ccc(F)cc2)c2ccc(O)cc2)c1N (stereo unspecified)	3	-2	-3	167	.
CCN1C(=O)/C(=C2/C=CC=CN2C)OC1=S	1	-2	3	i	.
Cc1ccc(S(=O)(=O)Cc2cc(F)c([N+](=O)[O-])cc2[N+](=O)[O-])cc1	28	10	33*	101	41*
COc1ccc(-n2nc(C(=O)NCC(=O)NC3CCCCC3)c3ccccc3c2=O)c(OC)c1	-1	2	-6	316	.
O=C(N/N=C/c1ccccc1Cl)c1[nH]c2ccc(Br)cc2c1-c1ccccc1	26	0	50*	92	59*
C=CCn1c(=O)c2ccc(C(=O)NCc3ccccc3)cc2n(Cc2ccc(C)cc2)c1=O	-4	1	44*	343	18
COc1ccc(-c2cc(C(F)F)n3ncc(C(=O)Nc4ccc(C(=O)N5CCOCC5)cc4)c3n2)cc1	27	6	33*	912	52*
CCN(CC)C(=O)CSc1nnc(CSc2ncccn2)n1C	-3	1	-1	182	.
CCCCNC(=O)c1ccc(Cn2c(=S)[nH]c3c([nH]c4ccc(OC)cc43)c2=O)cc1	-2	2	41*	185	64*
COc1ccc2c(c1)c1ncn(CCN3CCCC3)c(=O)c1n2C	-4	-2	4	214	.
SMILES	Beta2AR agonist	UPR CHOP act	UPR XBP1 act	T cell HTS	UPR XBP1 confirm
COc1cccc(C(=O)Nc2ccc3c(c2)C(=O)c2ccccc2C3=O)c1	8	24	91*	216	4
CCCC(=O)N1CCN(c2ccc(NC(=S)NC(=O)c3cccc(C)c3)cc2)CC1	-2	1	0	503	.
Nc1nc(Nc2ccccc2)nc(NC2CCCCC2)c1[N+](=O)[O-]	12	3	43*	345	35*
Cc1ccc(-n2nc3c(N4CCC(C(=O)NCCc5ccco5)CC4)nnc(C)c3c2C)cc1	13	1	20	85	.
Cc1ccc(Cn2c(=O)n(-c3ccccc3)c(=O)c3ccc(C(=O)NCc4ccco4)cc32)cc1	13	1	35*	404	31*
Cc1ccc(NC(=O)c2nc[nH]c2C(=O)NCCCNC(=O)c2[nH]cnc2C(=O)Nc2ccc(C)cc2)cc1	9	3	61*	277	34*
